Data taken from PMC4721940 (Journal of enzyme inhibition and medicinal chemistry, 2015).

Columns and labels:
[1] = molecular target: T1, human neutrophil elastase (HNE) (Homo sapiens, UniProt P08246); assay: HNE inhibition assay; type: biochemical
T1 sequence (P08246 30-247 limits assumed): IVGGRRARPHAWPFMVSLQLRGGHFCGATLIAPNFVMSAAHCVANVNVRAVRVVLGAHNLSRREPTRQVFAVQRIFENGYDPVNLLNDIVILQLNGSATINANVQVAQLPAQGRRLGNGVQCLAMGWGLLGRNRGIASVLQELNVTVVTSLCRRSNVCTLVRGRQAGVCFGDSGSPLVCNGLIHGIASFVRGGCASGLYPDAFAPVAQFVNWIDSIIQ
Procedure, shortened: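 Human neutrophil elastase (20 mU/mL) in 200 mM Tris-HCl pH 7.5 with 0.01% BSA and 0.05% Tween-20, pre-incubated 5 min with test compound (DMSO final 1%). Started with 25 μM MeOSuc-Ala-Ala-Pro-Val-AMC. Fluorescence (ex 355/em 460 nm) read every 30 s for 10 min at 25 °C.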

[2] = molecular target: T1, human neutrophil elastase (HNE); assay: HNE inhibition constant; type: biochemical
Stability in human serum = type: in vitro ADME; conditions: 25 °C
Procedure, shortened: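 Serum prepared by clotting fresh human blood 1 h at room temperature. Test compound (10 mM DMSO stock) added to serum and incubated at 25 °C. Timed aliquots quenched in acetonitrile and centrifuged 5 min at 10 000g. Analysed by RP-HPLC: C18 column, acetonitrile/water 65/35 with 0.1% TFA, 1 mL/min, 40 °C, diode-array detection 200–300 nm. Remaining compound calculated from peak area.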

HNE = molecular target: T2, HNE (Homo sapiens, UniProt P08246); assay: Reactivation of the HNE–inhibitor complex after ultrafiltration; type: biochemical; conditions: 25 μM inhibitor, data not shown
T2 sequence (P08246 30-247 limits assumed): T1 sequence (P08246 30-247 limits assumed)

[3] = Spontaneous hydrolysis in phosphate buffer; type: physicochemical; conditions: after 60 min in aqueous buffer, absorbance at 325 nm
Procedure, shortened: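 Test compound in 0.05 M phosphate buffer, pH 7.3, at 25 °C. Absorbance at each compound's absorption maximum read over time until no further decrease (A∞). k′ taken from the slope of log(At–A∞) vs time; t1/2 = 0.693/k′.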

Compound	HNE inhibitory activity (in words) [1]	other results
CCOC(=O)c1nn(Cc2cccc(C)c2)c2ccccc2c1=O [Compound 6, Ethyl 1-(3-methylbenzyl)-4-oxo-1,4-dihydrocinnoline-3-carboxylate]	completely inactive	
Cc1cccc(C(=O)n2nc(-c3ccccc3)c(=O)c3ccccc32)c1 [Compound 11a, 1-(3-Methylbenzoyl)-3-phenylcinnolin-4(1H)-one]	loss of activity	
Cc1cccc(C(=O)n2ncc(=O)c3ccccc32)c1 [Compound 18a, 1-(3-Methylbenzoyl)cinnolin-4(1H)-one]		Ki [2]: 75 nM; Type of HNE inhibition ([2]; double-reciprocal Lineweaver–Burk plots): competitive inhibitors; percent of initial compound remaining (Stability in human serum; 5 min of incubation): < 3%; compound remaining (Stability in human serum; after 10 min): essentially no detectable compounds; Recovery of HNE activity after removing free inhibitor (HNE): fully reversible
CCOC(=O)c1nn(C)c2ccccc2c1=O [Compound 5, Ethyl 1-methyl-4-oxo-1,4-dihydrocinnoline-3-carboxylate]	completely inactive	
Cc1cccc(C(=O)N2NCC(O)c3ccccc32)c1 (stereo not drawn) [Compound 19, (4-Hydroxy-3,4-dihydrocinnolin-1(2H)-yl)(m-tolyl)meyhanone]	completely devoid of activity	
Cc1cccc(C(=O)n2ncc(=O)c3cc([N+](=O)[O-])ccc32)c1 [Compound 21a, 1-(3-Methylbenzoyl)-6-nitrocinnolin-4(1H)-one]		Extent of hydrolysis [3]: hydrolyzed almost completely

Now from value to molecule, other results behind:

HNE inhibitory activity (in words) [1]	Compound	other results
loss of activity	Cc1cccc(C(=O)n2nc(CO)c(=O)c3ccccc32)c1 [Compound 11d, 3-(Hydroxymethyl)-1-(3-methylbenzoyl)cinnolin-4(1H)-one]	
loss of activity	Cc1cccc(C(=O)n2nc(C(=O)O)c(=O)c3ccccc32)c1 [Compound 8, 1-(3-Methylbenzoyl)-4-oxo-1,4-dihydrocinnoline-3-carboxylic acid]	
